Laboratory results: PubChem BioAssay AID1230 (PCMD, 2008)
The whole screen tested about 210,000 compounds, of which about 220 (0.1%) were called active.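 The calls were made as follows: active = signal enhancement of 30% or more; inactive = the rest.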 Shown is part of a subset that was picked to be rich in actives.

Target: E3 ubiquitin-protein ligase Mdm2 (Homo sapiens) (UniProt Q00987)
Experiment: MDM2-luciferase reporter signal enhancers, primary screen, MDM2 E3 ligase inhibitor project, cell-based, luminescence, 1536-well (AID 1230);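 also: higher signal means inhibition of MDM2 E3 ligase activity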
Settings: cell-based MDM2 ubiquitination luciferase reporter, 2 h; at 5 µM; hits give high values; 0 = plate control, 100 = twice control, blank-subtracted
Method in brief: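 Assay system: mammalian cells stably expressing self-ubiquitinating, self-degrading MDM2 E3–luciferase fusion. Quantity: 2000 cells in each well. Medium: DMEM culture medium. Compound dosing: single-point 5 µM. Timing: cell settling 4 h, compound treatment 2 h, both 37 °C. Technique: luciferase luminescence. Read-out basis: percent signal gain over controls, blank-subtracted. Benchmarks: plate controls and plate blanks.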

Sequence of E3 ubiquitin-protein ligase Mdm2 (Homo sapiens) (Q00987 whole entry, looked up): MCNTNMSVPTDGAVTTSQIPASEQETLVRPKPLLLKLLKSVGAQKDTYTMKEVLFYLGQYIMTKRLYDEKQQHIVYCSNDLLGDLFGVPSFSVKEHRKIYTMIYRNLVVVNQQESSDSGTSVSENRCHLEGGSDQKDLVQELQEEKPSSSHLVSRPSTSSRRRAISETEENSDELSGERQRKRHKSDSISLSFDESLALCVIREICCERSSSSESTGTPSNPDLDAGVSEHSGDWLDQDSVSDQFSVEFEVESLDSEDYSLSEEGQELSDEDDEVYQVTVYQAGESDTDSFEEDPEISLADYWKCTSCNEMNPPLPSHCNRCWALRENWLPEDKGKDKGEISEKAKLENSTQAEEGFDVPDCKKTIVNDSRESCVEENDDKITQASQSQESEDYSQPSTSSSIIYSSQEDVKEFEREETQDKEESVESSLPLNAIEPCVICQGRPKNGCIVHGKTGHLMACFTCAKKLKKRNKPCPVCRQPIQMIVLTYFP

Row | SMILES | signal enhancement
1 | Cc1nc(-c2ccccc2)sc1-c1nnc(C2CC2)o1 | -9.04% (inactive)
2 | COc1ccc(OC)c(NC(=O)N[C@H](Cc2ccccc2)C(=O)NN)c1 | -4.05% (inactive)
3 | Cc1cccc(C)c1Nc1c(-c2ccccc2O)nc2ncccn12 | -18.4% (inactive)
4 | Cn1nnc2cc(C(=O)NCCC3=CCCCC3)ccc21 | -41.3% (inactive)
5 | Cc1noc(C)c1COC(=O)COc1ccc(-c2ccccc2)cc1 | -6.72% (inactive)
6 | CCCN(c1ccc(C)cc1)c1nc(=O)c2cccnc2s1 | -10% (inactive)
7 | CCC/C(C)=N\Nc1nc2c(c(=O)n(C)c(=O)n2C)n1C | -9.83% (inactive)
8 | C/C=C\C=C\C(=O)N1CC2(CC(c3cccc(NC(=O)/C(C)=C\C)c3)=NO2)C[C@H]1C(N)=O (some centres not stated) | -14.1% (inactive)
9 | CCOC(=O)Cn1c(N)c(C(=O)OC)sc1=S | -0.11% (inactive)
10 | O=S(=O)([N-]c1nc2ccccc2nc1-[n+]1ccc(Cc2ccccc2)cc1)c1ccc(Br)s1 | -17.8% (inactive)
11 | Cn1nc(C(C)(C)C)c(NC(=O)c2sccc2Cl)c1C(C)(C)C | -2.73% (inactive)
12 | Clc1ccc(CSc2nnc3c(n2)[nH]c2ccccc23)cc1 | -10.6% (inactive)
13 | CCN(CC)CCn1c(N)c(S(=O)(=O)c2ccccc2)c2nc3ccccc3nc21 | -7.92% (inactive)
14 | Cc1cc(=O)oc2cc(OCCC[n+]3ccccc3)ccc12 | -9.35% (inactive)
15 | CCOC(=O)CN(C(=O)COc1nc(C)cc(C)c1C#N)c1ccc(Cl)cc1 | -12.8% (inactive)
16 | Nc1nc(NCC2CCCO2)nc(Nc2ccccc2F)c1[N+](=O)[O-] (configuration not stated) | 1.79% (inactive)
17 | CS(=O)(=O)c1ccc2nnn(OCC(=O)Nc3cccc(C#N)c3)c2c1 | -16.9% (inactive)
18 | O=c1[nH]n(-c2cccc(Cl)c2)c2ncccc12 | -4.4% (inactive)
19 | CCCCCCCCCCCCN1C(=O)CSC1c1cccnc1 (configuration not stated) | -5.41% (inactive)
20 | Fc1ccc(Nc2nnns2)cc1 | -6.61% (inactive)
21 | COc1cc(C(CCN2CCN(c3ccccc3)CC2)c2c(OC)cc(OC)c3ccc(=O)oc23)cc(OC)c1OC (configuration not stated) | 17.2% (inactive)
22 | Cc1noc(C)c1-c1nc(CSc2ccc(Cl)cc2)no1 | -16.2% (inactive)
23 | CC(=O)c1ccc2c(c1)OCCOCCOc1ccc(C(C)=O)cc1OCCOCCO2 | -8.95% (inactive)
24 | CCCSc1ncccc1C(=O)O | -7.45% (inactive)
25 | O=C(NN1C(=O)C2C(C1=O)C1C=CC2C12CC2)c1ccccc1Cl (configuration not stated) | -6.98% (inactive)

Row | SMILES | signal enhancement
26 | COCCNc1nc(-c2ccccc2)nc2c1oc1ccccc12 | -11.4% (inactive)
27 | CCCc1nc2oc3c(=O)[nH]cnc3c2c2c1COC(C)(C)C2 | 1.7% (inactive)
28 | CS(=O)(=O)c1ccc(Cl)c(NC(=O)Nc2ccccc2)c1 | -9.46% (inactive)
29 | O=C(CCN1C(=O)c2ccccc2C1=O)NNC(=O)c1ccc(Cl)cc1Cl | -8.02% (inactive)
30 | CC(=O)c1ccc(S(=O)(=O)N2CCN(C(=O)/C=C/c3ccc4ccccc4n3)CC2)cc1 | -8.84% (inactive)
31 | COc1cc(OC)c2ccc(=O)oc2c1C(CCN1CCN(c2ccccc2)CC1)c1ccc2c(c1)OCO2 (configuration not stated) | 6.23% (inactive)
32 | COc1ccccc1C1CCN(c2ccc([N+](=O)[O-])cn2)CC1 | -10.5% (inactive)
33 | Cn1c2ccc(F)cc2c2nnc(NN)nc21 | -2.02% (inactive)
34 | Cc1ccc2c(c1)nnc1nnc(SCC(=O)O)n12 | 0.72% (inactive)
35 | CSc1nnnn1-c1c(C)cc(C)cc1C | -3.25% (inactive)
36 | O=C(NNC(=S)Nc1ccc(F)cc1)[C@H]1C[C@@H]1c1ccccc1 | -1.61% (inactive)
37 | OCC1(Cc2ccccc2C(F)(F)F)CCN(Cc2ccncc2)CC1 | -8.35% (inactive)
38 | COc1ccc(/C=N/NS(=O)(=O)c2ccc(NC(C)=O)cc2)cc1 | -14.4% (inactive)
39 | O=C(O)C#Cc1cccc2ccccc12 | -21.3% (inactive)
40 | COC(=O)C1=C(N)Oc2cc(C)[nH]c(=O)c2C1c1ccc(Cl)cc1 (configuration not stated) | -10.2% (inactive)
41 | Cc1cc(SCC(=O)c2ccccc2)nc(SCC(=O)c2ccccc2)n1 | -22.4% (inactive)
42 | O=C(Nc1ccc(N2CCOCC2)nc1)c1c(F)cccc1F | -15% (inactive)
43 | CCOC(=O)c1cc(C)nc(S(C)(=O)=O)c1C#N | -11% (inactive)
44 | O=C(NCCCN1CCN(c2ccccc2F)CC1)C1CCC(=O)N1C1CCCCC1 (configuration not stated) | -15.4% (inactive)
45 | COc1ccc(CS(=O)/C(Cl)=C(/Cl)C(=O)Nc2ccc(OC)nc2)cc1 (configuration not stated) | 53.8% (active)
46 | COc1ccc(/C=C/C(=O)Nc2ccc(C34CC5CC(CC(O)(C5)C3)C4)cc2)cc1OC | 45.6% (active)
47 | O=C(Nc1cccc(Cl)c1)Nc1nnc(-c2ccccc2)o1 | -7.54% (inactive)
48 | Oc1c(Br)cc(/C=N/NC(=S)NCC2CCCO2)cc1Br (configuration not stated) | -4.26% (inactive)
49 | COc1ccc(COCC(O)CN2CCC(C(N)=O)CC2)cc1 (configuration not stated) | -1.62% (inactive)
50 | CSc1nnc(SCc2nc3sc(C(=O)O)c(C)c3c(=O)[nH]2)s1 | -16.2% (inactive)

Row | SMILES | signal enhancement
51 | O=C(N/N=C/c1ccccn1)c1cccnc1 | -13% (inactive)
52 | O=C(CCC(=O)OCc1ccc(Cl)cc1)Nc1ccccc1 | -8.79% (inactive)
53 | CCOC(=O)CC1C(=O)NCCN1c1nc2c(C)cccn2c(=O)c1/C=C1\SC(=S)N(C(C)CC)C1=O (configuration not stated) | -24.8% (inactive)
54 | O=C(NC(=S)Nc1cccc2c(O)cccc12)c1cccc(Br)c1 | -0.26% (inactive)
55 | Oc1c(CN2CCN(c3ccc(F)cc3)CC2)cc(Cl)c2cccnc12 | 9.75% (inactive)
56 | CCN(CC)CCn1cnc2c1c(=O)n(CCOC(=O)c1cc(OC)c(OC)c(OC)c1)c(=O)n2C | 2.01% (inactive)
57 | CCCN(CCC)c1ccc(C(O)c2nnc(-c3ccccc3)o2)cc1 (configuration not stated) | -18.3% (inactive)
58 | CCN(CCO)C(=S)Nc1cc(C(=O)OC)ccc1C(=O)OC | 3.69% (inactive)
59 | COC(=O)/C=C(\Oc1ccccc1)C1(O)CCCCC1 | -12% (inactive)
60 | NC1=NC[C@@H](Cc2ccc(O)cc2)N1CC1CCCCC1 | 7.84% (inactive)
61 | Cc1ccc(/C=C/C(=O)O)cc1S(=O)(=O)N1CCC(Cc2ccccc2)CC1 | -0.26% (inactive)
62 | CC(=O)N(OCc1ccc(OC(C)C)c(Cl)c1)C(C)=O | -12.5% (inactive)
63 | O=C(CNCc1ccc(Cl)cc1)Nc1cccc(C(=O)O)c1 | 35.7% (active)
64 | C/C(=N\NC(N)=S)c1ccncc1 | -0.15% (inactive)
65 | Cn1ccc(=NC=C(C#N)C#N)c2ccccc21 | 30.3% (active)
66 | CC(=O)N1N=C(c2ccncc2)OC1(Cc1ccccc1)Cc1ccccc1 | -11.4% (inactive)
67 | Cc1ccc(/C=N/NC(=S)Nc2cccc(S(=O)(=O)N(C)C)c2)o1 | -13.3% (inactive)
68 | O=C1N=C(N2CCc3ccccc3C2)S/C1=C\c1ccc(O)cc1 | -10.4% (inactive)
69 | COC(=O)c1scc(S(=O)(=O)C(C)(C)C)c1-n1cccc1 | -17% (inactive)
70 | CC(=O)NNC(=O)c1csc(Cc2c(Cl)sc3ccc(Cl)cc23)n1 | -2.59% (inactive)
71 | COc1ccc(NC(=O)CSc2ncnc3[nH]ncc23)cc1 | -3.15% (inactive)
72 | COc1ccc2c(CC(=O)OCC(=O)NC(N)=O)coc2c1 | 0.56% (inactive)
73 | COc1cc(NC(=O)c2ccc(CNc3c(N4CCCC4)c(=O)c3=O)cc2)cc(OC)c1OC | -5.93% (inactive)
74 | COc1cccc(C(=O)Oc2cc(C)[nH]c(=O)c2[N+](=O)[O-])c1 | -90.1% (inactive)
75 | COc1ccc(NC(=O)C2=C(C)NC(=O)NC2c2ccccc2[N+](=O)[O-])cc1 (configuration not stated) | -9.62% (inactive)

Row | SMILES | signal enhancement
76 | CCCc1nc2c(c(=O)c3ccccc3n2C)c(=O)n1-c1cc(C)cc(C)c1 | -9.46% (inactive)
77 | CCCCNC(=O)OCCSCCS(=O)(=O)c1ccc(Cl)cc1 | -11.5% (inactive)
78 | CCCN(CCC)C(=S)Nc1cc(C(=O)OC)ccc1C(=O)OC | 39.1% (active)
79 | COc1ccc(Cc2cc(-c3ccc(F)cc3)n[nH]c2=O)cc1 | -10.5% (inactive)
80 | Clc1ccc(C[n+]2cc(-c3ccc(Cl)cc3)n3c2CCC3)cc1 | -12.4% (inactive)
81 | CC(C)C[C@H](CO)Nc1nc(N(C)c2cccc(Cl)c2)c2ncn(C(C)C)c2n1 | 10% (inactive)
82 | C/C(=N\NC(=O)c1cccnc1)c1ccc(-c2ccccc2)cc1 | -9.97% (inactive)
83 | O=C(C[n+]1cc(-c2ccc(Cl)c(Cl)c2)n2c1CCC2)c1cccs1 | -2.63% (inactive)
84 | Cc1ccc(Oc2nc(-c3ccccn3)nc3ccccc23)cc1 | -1.85% (inactive)
85 | CSc1sc(C(=O)NC(=O)NCc2cccnc2)c(C)c1-c1ccon1 | -12.8% (inactive)
86 | CN(C)c1cc(-c2ccc(F)cc2)oc(=O)c1Cl | -15.5% (inactive)
87 | CC1=NOC(=O)/C1=C\c1ccccc1 | -4.01% (inactive)
88 | O=C(CCCCCN1C(=O)c2cccc3cccc(c23)C1=O)NCc1ccco1 | -8.79% (inactive)
89 | C/C(=N\NC(N)=S)c1cccnc1 | 54.3% (active)
90 | O=C(NCCC1=CCCCC1)c1ccc(Cl)c([N+](=O)[O-])c1 | 59.6% (active)
91 | Cc1onc(-c2ccc(Cl)cc2)c1-c1ccnn1S(=O)(=O)c1ccc(Cl)cc1 | -0.58% (inactive)
92 | OC(c1nnc(-c2ccccc2)o1)c1cccs1 (configuration not stated) | 31.9% (active)
93 | Cc1cccc(N(C)C(=O)c2cc3c(=O)[nH]c4ccc(C)cc4c3s2)c1 | 2.91% (inactive)
94 | COc1ccc(NC2=CC(=S)NC(C)(C)C2)cc1 | -2.53% (inactive)
95 | N#CC1=C(N)Oc2c(ccc3cccnc23)C1c1ccncc1 (configuration not stated) | -12.4% (inactive)
96 | O=C(CCc1ccccc1)NNc1ccc(F)cc1 | -12.4% (inactive)
97 | Cc1nc2c(ncn2-c2ccccc2)c(=O)n1NC(=O)CN1CCCC1 | -14.3% (inactive)
